Experimental data taken from PMC7117380 (Veterinary Microbiology, 2017).
pIC50: −log10 of the molar value.

Columns and labels:
PRRSV 3CLSP (nsp4) = target: T1, PRRSV 3CLSP (nsp4) (Porcine reproductive and respiratory syndrome virus, UniProt A1E8J1); test: FRET assay of PRRSV 3CLSP; format: biochemical
T1 sequence (A1E8J1 1780-1983): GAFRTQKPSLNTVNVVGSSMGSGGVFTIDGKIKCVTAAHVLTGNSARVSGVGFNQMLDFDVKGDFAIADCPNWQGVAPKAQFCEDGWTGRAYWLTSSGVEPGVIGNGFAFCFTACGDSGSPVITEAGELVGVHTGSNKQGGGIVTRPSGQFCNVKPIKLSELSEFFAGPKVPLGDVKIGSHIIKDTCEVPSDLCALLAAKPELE

PEDV 3CL protease (nsp5) = target: T2, PEDV 3CL protease (nsp5) (Porcine epidemic diarrhea virus, UniProt P0C6Y4); test: FRET assay of PEDV 3CL protease; format: biochemical
T2 sequence (P0C6Y4 2998-3299 limits assumed): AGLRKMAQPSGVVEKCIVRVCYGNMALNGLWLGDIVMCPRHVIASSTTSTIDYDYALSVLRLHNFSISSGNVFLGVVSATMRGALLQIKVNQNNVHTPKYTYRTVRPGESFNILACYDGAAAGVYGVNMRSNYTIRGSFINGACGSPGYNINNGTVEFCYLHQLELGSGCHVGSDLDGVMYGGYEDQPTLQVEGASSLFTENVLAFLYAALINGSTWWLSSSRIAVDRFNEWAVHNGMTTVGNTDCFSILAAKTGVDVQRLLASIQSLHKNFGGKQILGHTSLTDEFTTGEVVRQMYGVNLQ
Outline: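 The assay used purified PEDV nsp5 (3CL protease) at 0.25 μM final and substrate Dabcyl-YNSTLQ↓AGLRKM-E-Edans at 10 μM. Test compound (6.25–500 μM) was preincubated with enzyme for 20 min at 37 °C, then incubated with substrate for 60 min at 37 °C. Fluorescence was read at ex 340/em 485, minus a no-protease background. Inhibition % came from the 60–0 min RFU change against control, and IC50 from nonlinear regression of triplicate runs.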

[1] = tested on: PRRSV nucleocapsid (N) protein; test: Western blot of PRRSV nucleocapsid; format: cell-based, porcine reproductive and respiratory syndrome virus; settings: MARC-145 cells; for PRRSV N protein detection (western blot): 100 μM; for PRRSV N protein level (western blot), dose response: 6.25–200 μM, 36 h
in vitro = format: cell-based; settings: African green monkey
Cell viability assay = format: cell-based; settings: African green monkey, Vero cells
Outline: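 Confluent Vero cells in DMEM with 10% FBS at 37 °C, 5% CO2 were exposed to test compound at 50–500 μM for 72 h, with 0.1% DMSO as control. Viability was read by CellTiter-Glo luminescence. CC50 was fitted in GraphPad Prism from triplicate experiments (±SD).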

[2] = tested on: PRRSV (HP-PRRSV WUH3 strain); test: TCID50 assay for PRRSV replication in MARC-145 cells; format: cell-based, porcine reproductive and respiratory syndrome virus; settings: for Inhibition of PRRSV infection: 100 μM
PEDV (FJZZ strain) = test: TCID50 assay for PEDV replication in Vero cells; format: cell-based, porcine epidemic diarrhea virus
[3] = tested on: PEDV nucleocapsid (N) protein; test: Western blot of PEDV nucleocapsid; format: cell-based, porcine epidemic diarrhea virus; settings: Vero cells
EAV 3CLSP (nsp4) = target: T3, EAV 3CLSP (nsp4) (Equine arteritis virus, UniProt P19811); test: FRET assay of EAV 3CLSP; format: biochemical; settings: 1 μM substrate, 12.5-500 μM compound
T3 sequence (P19811 1065-1268 limits assumed): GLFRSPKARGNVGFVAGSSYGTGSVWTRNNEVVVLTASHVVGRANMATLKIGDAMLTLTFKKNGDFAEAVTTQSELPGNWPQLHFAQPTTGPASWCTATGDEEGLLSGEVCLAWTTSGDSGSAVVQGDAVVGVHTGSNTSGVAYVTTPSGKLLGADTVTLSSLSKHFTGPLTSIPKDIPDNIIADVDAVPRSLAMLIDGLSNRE

SMILES | pIC50 (PRRSV 3CLSP (nsp4)) | pIC50 (PEDV 3CL protease (nsp5)) | Suppression of PRRSV replication (western blot) [1] | CC50 (in vitro) | CC50 at 72 h (Cell viability assay) | Inhibition of PRRSV infection [2] | PRRSV-3CLpro SI values (selectivity index) ([2]; PRRSV) | PEDV-3CLpro SI values (selectivity index) (PEDV (FJZZ strain)) | PRRSV N protein detection (western blot) [1] | PRRSV N protein level (western blot), dose response [1] | PEDV N protein level (western blot), dose response [3] | Protease activity of EAV 3CLSP (EAV 3CLSP (nsp4)) | viability at 72 h, 500 µM (in vitro)
Cc1ccncc1 [Compound 4, 4-methylpyridine] | 3.83 | < 3.30 | did not substantially suppress PRRSV replication | – | – | – | – | – | – | – | – | – | –
Cc1cccc(C)c1C(=O)c1ccc(O)cc1O [Compound 3, (2,4-dihydroxyphenyl)(2,6-dimethylphenyl)methanone] | 3.94 | 4.63 | – | 483 µM | > 500 µM | strongly inhibited PRRSV infection | ~8.5 | ~9.02 | no viral N protein was detectable | decreased | decreased | inhibited | –
CC1CCN(c2ncnc3ccccc23)CC1 [Compound 5, 4-(4-methylpiperidin-1-yl)quinazoline] | 3.76 | – | – | > 500 µM | – | – | – | – | – | decreased | – | – | > 60%
Cc1ccc(C(=O)c2ccc(O)cc2O)cc1 [Compound 2, (2,4-dihydroxyphenyl) (4-methylphenyl)methanone] | 3.84 | 4.42 | – | 480 µM | > 500 µM | strongly inhibited PRRSV infection | – | – | no viral N protein was detectable | decreased | decreased | – | –
